Series [1] concerns the target Transient receptor potential cation channel subfamily M member 8 (Homo sapiens, UniProt Q7Z2W7). As to the kind of experiment: Agonist activity at human TRPM8 expressed in HEK cells assessed as increase in menthol-induced intracellular calcium level measured after 1 hr by FLIPR assay. The series is classed as cell-based. A digest of the protocol: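 HEK cells with stable hTRPM8, 20,000/well on poly-D-lysine plates 24 h ahead. Loaded with calcium-6 dye and 2.5 mM probenecid, 1 h at 37 °C then 1 h at rt. First-addition calcium rise scaled to (−)menthol 100 μM final (100% control); pEC50 derived from the concentration–response. Final DMSO 0.5%; assay at rt.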

Series [2] can be described thus: Protein binding in human plasma assessed as unbound fraction measured after 5 hrs by equilibrium dialysis based HPLC/UPLC-MS/MS analysis. It is filed as ADME, cell-free. Background: In equilibrium dialysis only unbound substance equilibrates across the membrane.
A short description of series [3]: Protein binding in rat plasma assessed as unbound fraction measured after 5 hrs by equilibrium dialysis based HPLC/UPLC-MS/MS analysis. It is filed as ADME, cell-free.
For series [4], the target named is Transient receptor potential cation channel subfamily A member 1 (Homo sapiens, UniProt O75762). In words: Agonist activity at human TRPA1 expressed in HEK cells assessed as increase in menthol-induced intracellular calcium level incubated for 2 hrs by FLIPR assay. It is filed as cell-based. A digest of the protocol:
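HEK cells stably expressing hTRPA1, plated at 20,000/well 24 h ahead, loaded with calcium-6 dye plus 2.5 mM probenecid for 2 h at 37 °C. First FLIPR addition: 11-point 1:3 concentration series, read for 5 min, scaled to (−)menthol 1 mM final (100% control); pEC50 fitted. Final DMSO 0.5%; run at 37 °C.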
On the technique in general: A change in cytosolic calcium serves as a functional read-out for many receptors and channels.

Series [5] has as its target Transient receptor potential cation channel subfamily V member 1 (Homo sapiens, UniProt Q8NER1). In words: Agonist activity at human TRPV1 expressed in CHO cells assessed as increase in capsaicin-induced intracellular calcium level measured after 1 hr by FLIPR assay. The series is classed as cell-based. A digest of the protocol: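 CHO cells stably expressing hTRPV1, plated at 10,000/well 24 h before the assay. Loaded with calcium-6 dye plus 2.5 mM probenecid for 1 h at 37 °C and 1 h at rt. FLIPR dual-addition protocol; agonist potency derived as pEC50.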

Series [6] is described as follows: Intrinsic clearance in mouse liver microsomes assessed per mg protein incubated up to 30 mins in presence of NADPH by LC-MS/MS analysis. It is filed as ADME, Microsome. The note with it: […]. On the technique in general: Liver microsomes are a subcellular fraction often used to study metabolism.
The nature of series [7]: Protein binding in mouse plasma assessed as unbound fraction measured after 5 hrs by equilibrium dialysis based HPLC/UPLC-MS/MS analysis. The series is classed as ADME, cell-free.
Series [8] can be described thus: Clast in CD-1 mouse at 10 mg/kg, po measured up to 24 hrs. It is filed as ADME, organism-based. As to conditions: in vivo, read-out: Clast.
The nature of series [9]: Oral bioavailability in CD-1 mouse at 10 mg/kg measured up to 24 hrs. The series is classed as ADME, organism-based. The note with it: in vivo.
A short description of series [10]: AUClast in CD-1 mouse at 1 mg/kg, iv measured up to 24 hrs. It is filed as ADME, organism-based. The arrangement: route intravenous, dose 1 mg/kg, time <=24. As to conditions: in vivo.
The nature of series [11]: Volume of distribution at steady state in CD-1 mouse at 1 mg/kg, iv measured up to 24 hrs. The series is classed as ADME, organism-based. The note with it: in vivo, read-out: Vdss.
Series [12] deals with Mus musculus. As to the kind of experiment: Gastroprokinetic activity in CD-1 mouse assessed as stimulation of gastrointestinal motility by measuring total fecal weight at 100 mg/kg, po measured after 1 hrs (reference value: 0.08 +/-0.02 g). It is filed as functional.
The nature of series [13]: Effect on locomotor activity in CD-1 mouse at 1 to 100 mg/kg, po measured up to 6 hrs. It is filed as organism-based. As to conditions: in vivo, dose 1-100 mg/kg.
Series [14] relates to Mus musculus. In words: Gastroprokinetic activity in CD-1 mouse assessed as stimulation of gastrointestinal motility by measuring total fecal weight at 1 mg/kg, po measured after 1 hrs (reference value: 0.08 +/-0.02 g). The series is classed as functional.
Series [15] concerns Mus musculus. As to the kind of experiment: Gastroprokinetic activity in CD-1 mouse assessed as stimulation of gastrointestinal motility by measuring fecal number at 1 mg/kg, po measured after 2 hrs (reference value: 5.3 +/-0.7). It is filed as functional.
Series [16] is described as follows: Drug concentration in C57BL6 mouse ileum at 100 mg/kg, po administered as single dose measured after 48 to 72 hrs by LC-MS/MS analysis. It is filed as ADME, organism-based. As to conditions: in vivo, time 48-72 hrs. A digest of the protocol:
(§1)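 Single oral dose of 1, 3 or 100 mg/kg in mouse. Plasma (ng/mL) and colon and ileum (ng/g) exposure sampled at 6, 24 and 48 h, and at 72 h for the top dose; mean values reported.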

The nature of series [17]: Drug concentration in C57BL6 mouse colon at 100 mg/kg, po administered as single dose measured after 24 hrs by LC-MS/MS analysis. The series is classed as ADME, organism-based. As to conditions: read-out: Ct. A digest of the protocol: as §1
The subject of series [18] is Mus musculus. In words: Gastroprokinetic activity in CD-1 mouse assessed as stimulation of gastrointestinal motility by measuring fecal number at 100 mg/kg, po measured after 2 hrs (reference value: 5.3 +/-0.7). The series is classed as functional.
The nature of series [19]: Drug concentration in C57BL6 mouse colon at 100 mg/kg, po administered as single dose measured after 48 hrs by LC-MS/MS analysis. The series is classed as ADME, organism-based. The note with it: read-out: Ct. A digest of the protocol:
as §1

Series [20] in a line: Drug concentration in C57BL6 mouse colon at 3 mg/kg, po administered as single dose measured after 24 to 48 hrs by LC-MS/MS analysis. The series is classed as ADME, organism-based. As to conditions: in vivo, time 24-48 hrs. In short, it runs like this:
as §1

For series [21], the system named is Mus musculus. As to the kind of experiment: Gastroprokinetic activity in CD-1 mouse assessed as stimulation of gastrointestinal motility by measuring total fecal weight at 1 mg/kg, po measured after 2 hrs (reference value: 0.13 +/-0.02 g). It is filed as functional.
Series [22] is described as follows: Drug concentration in C57BL6 mouse plasma at 100 mg/kg, po administered as single dose measured after 6 hrs by LC-MS/MS analysis. The series is classed as ADME, organism-based. A digest of the protocol:
as §1

A short description of series [23]: Drug concentration in C57BL6 mouse plasma at 100 mg/kg, po administered as single dose measured after 24 to 72 hrs by LC-MS/MS analysis. It is filed as ADME, organism-based. The note with it: in vivo, time 24-72 hrs. In short, it runs like this: as §1
Series [24] concerns Mus musculus. As to the kind of experiment: Gastroprokinetic activity in CD-1 mouse assessed as stimulation of gastrointestinal motility by measuring total fecal weight at 10 mg/kg, po measured after 6 hrs (reference value: 0.43 +/-0.05 g).
Series [25] in a line: Toxicity in CD-1 mouse assessed as effect on behavioral change at 1 to 100 mg/kg, po measured up to 6 hrs. It is filed as organism-based. As to conditions: in vivo, dose 1-100 mg/kg. In short, it runs like this: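 CD-1 mice dosed orally at 1, 10 or 100 mg/kg or with formulation vehicle (N = 12/group). General health status, locomotion and general behaviour observed at 1, 2, 3 and 6 h after treatment, alongside fecal collection in single grid-floored cages.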

The subject of series [26] is Mus musculus. In words: Gastroprokinetic activity in CD-1 mouse assessed as stimulation of gastrointestinal motility by measuring total fecal weight at 1 mg/kg, po measured after 6 hrs (reference value: 0.43 +/-0.05 g). It is filed as functional.
Series [27] deals with Mus musculus. As to the kind of experiment: Gastroprokinetic activity in CD-1 mouse assessed as stimulation of gastrointestinal motility by measuring fecal number at 100 mg/kg, po measured after 1 hrs (reference value: 3 +/-0.8). It is filed as functional.
The test system of series [28] is Mus musculus. In words: Gastroprokinetic activity in CD-1 mouse assessed as stimulation of gastrointestinal motility by measuring fecal number at 1 mg/kg, po measured after 1 hrs (reference value: 3 +/-0.8). The series is classed as functional.
For series [29], the system named is Mus musculus. In words: Gastroprokinetic activity in CD-1 mouse assessed as stimulation of gastrointestinal motility by measuring total fecal weight at 10 mg/kg, po measured after 2 hrs (reference value: 0.13 +/-0.02 g). It is filed as functional.

Sequence of Transient receptor potential cation channel subfamily M member 8 (Q7Z2W7 whole entry): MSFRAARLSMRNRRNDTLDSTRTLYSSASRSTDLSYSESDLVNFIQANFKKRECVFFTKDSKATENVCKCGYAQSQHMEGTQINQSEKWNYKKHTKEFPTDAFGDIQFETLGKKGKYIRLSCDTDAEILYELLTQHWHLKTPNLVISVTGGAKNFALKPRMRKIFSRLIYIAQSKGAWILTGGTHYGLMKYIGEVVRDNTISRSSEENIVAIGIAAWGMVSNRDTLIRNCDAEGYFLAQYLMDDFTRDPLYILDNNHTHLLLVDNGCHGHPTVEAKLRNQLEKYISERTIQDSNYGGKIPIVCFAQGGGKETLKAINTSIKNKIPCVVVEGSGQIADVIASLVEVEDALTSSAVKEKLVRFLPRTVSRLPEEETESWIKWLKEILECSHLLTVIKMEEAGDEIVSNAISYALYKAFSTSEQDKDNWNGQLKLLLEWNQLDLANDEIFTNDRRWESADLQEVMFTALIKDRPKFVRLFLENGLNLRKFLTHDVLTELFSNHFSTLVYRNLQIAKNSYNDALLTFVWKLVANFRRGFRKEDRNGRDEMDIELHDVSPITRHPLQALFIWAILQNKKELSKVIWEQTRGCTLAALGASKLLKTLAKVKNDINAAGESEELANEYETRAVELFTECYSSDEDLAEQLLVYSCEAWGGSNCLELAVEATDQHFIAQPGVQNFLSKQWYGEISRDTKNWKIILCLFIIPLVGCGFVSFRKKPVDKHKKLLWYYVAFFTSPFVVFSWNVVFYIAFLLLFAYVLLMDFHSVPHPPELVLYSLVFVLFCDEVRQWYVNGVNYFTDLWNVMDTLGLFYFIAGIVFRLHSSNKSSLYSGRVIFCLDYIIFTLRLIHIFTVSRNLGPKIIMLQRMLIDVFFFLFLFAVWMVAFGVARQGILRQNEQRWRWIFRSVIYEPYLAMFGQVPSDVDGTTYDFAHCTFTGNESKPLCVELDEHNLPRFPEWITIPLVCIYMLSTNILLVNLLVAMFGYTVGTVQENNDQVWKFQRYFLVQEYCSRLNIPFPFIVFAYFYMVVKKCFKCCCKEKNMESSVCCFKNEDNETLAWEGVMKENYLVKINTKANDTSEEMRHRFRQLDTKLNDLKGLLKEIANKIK
Sequence of Transient receptor potential cation channel subfamily A member 1 (O75762 whole entry): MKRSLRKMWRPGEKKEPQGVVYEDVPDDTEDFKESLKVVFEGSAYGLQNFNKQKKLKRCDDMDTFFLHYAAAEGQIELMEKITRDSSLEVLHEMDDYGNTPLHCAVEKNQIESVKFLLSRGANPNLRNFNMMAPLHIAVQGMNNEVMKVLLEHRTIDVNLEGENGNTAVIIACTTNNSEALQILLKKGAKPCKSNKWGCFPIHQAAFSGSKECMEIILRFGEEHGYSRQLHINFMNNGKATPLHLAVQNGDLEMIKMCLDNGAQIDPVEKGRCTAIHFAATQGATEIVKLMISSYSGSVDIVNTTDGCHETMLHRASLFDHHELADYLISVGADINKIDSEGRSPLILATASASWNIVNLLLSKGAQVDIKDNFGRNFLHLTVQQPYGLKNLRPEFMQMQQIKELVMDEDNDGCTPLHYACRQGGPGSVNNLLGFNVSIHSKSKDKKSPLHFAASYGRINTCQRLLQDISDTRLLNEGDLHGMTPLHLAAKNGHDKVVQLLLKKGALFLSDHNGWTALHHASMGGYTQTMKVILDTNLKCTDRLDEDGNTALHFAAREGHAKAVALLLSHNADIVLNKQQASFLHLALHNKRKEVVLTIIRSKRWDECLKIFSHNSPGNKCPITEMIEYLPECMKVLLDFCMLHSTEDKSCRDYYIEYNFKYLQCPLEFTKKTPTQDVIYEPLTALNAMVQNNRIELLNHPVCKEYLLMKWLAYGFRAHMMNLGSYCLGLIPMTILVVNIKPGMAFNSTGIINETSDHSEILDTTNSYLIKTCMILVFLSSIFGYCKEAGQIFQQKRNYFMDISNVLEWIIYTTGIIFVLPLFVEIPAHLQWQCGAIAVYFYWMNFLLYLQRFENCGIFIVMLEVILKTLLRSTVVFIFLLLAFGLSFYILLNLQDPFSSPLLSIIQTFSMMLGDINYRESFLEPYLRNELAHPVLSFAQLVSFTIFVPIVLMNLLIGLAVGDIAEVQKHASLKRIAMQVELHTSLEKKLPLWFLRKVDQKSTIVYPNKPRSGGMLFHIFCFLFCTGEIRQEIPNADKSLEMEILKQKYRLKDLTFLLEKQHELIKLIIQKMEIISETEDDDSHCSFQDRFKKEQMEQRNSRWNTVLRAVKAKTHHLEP
Sequence of Transient receptor potential cation channel subfamily V member 1 (Q8NER1 whole entry): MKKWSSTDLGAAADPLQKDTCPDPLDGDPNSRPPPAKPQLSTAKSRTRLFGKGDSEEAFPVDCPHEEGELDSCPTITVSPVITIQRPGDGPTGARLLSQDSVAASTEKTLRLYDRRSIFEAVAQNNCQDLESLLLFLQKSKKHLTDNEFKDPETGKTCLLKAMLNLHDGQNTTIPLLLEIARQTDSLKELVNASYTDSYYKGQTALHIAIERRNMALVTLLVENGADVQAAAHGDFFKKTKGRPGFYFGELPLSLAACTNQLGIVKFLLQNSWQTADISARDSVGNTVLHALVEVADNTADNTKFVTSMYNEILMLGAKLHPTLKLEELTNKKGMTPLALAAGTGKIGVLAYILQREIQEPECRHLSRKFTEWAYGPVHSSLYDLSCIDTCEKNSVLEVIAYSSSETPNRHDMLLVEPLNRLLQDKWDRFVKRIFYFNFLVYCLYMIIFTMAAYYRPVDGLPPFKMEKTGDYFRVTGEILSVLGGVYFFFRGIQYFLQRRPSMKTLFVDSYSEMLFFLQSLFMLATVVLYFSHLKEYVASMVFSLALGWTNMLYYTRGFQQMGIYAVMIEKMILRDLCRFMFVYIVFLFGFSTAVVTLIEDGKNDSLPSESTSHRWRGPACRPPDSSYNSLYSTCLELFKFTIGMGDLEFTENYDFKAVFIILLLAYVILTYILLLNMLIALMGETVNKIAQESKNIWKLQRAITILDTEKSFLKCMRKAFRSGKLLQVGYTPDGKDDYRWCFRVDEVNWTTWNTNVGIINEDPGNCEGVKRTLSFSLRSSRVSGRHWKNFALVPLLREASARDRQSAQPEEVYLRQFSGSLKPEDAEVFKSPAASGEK

The EC50 is the concentration giving half of the maximal effect. What is called fraction unbound is free concentration divided by total concentration. `Clc1cnc(CNc2ccc3sncc3c2)s1`: the EC50 was above 15.8 µM in series [1], 3.16 µM in series [4] and above 15.8 µM in [5]. Moreover, the fraction unbound at 5 h in [2] and in [3] was below 0.01 in each case. Further, the microsomal CLint in [6] is 462 µL/min/mg.

As usually defined, the bioavailability is the share of a dose that reaches the circulation, judged against a reference dose that is usually intravenous. Read a high bioavailability as good availability. Regarding `Clc1cnc(CNc2ccc3cnsc3c2)s1`, the EC50 in series [1] was above 15.8 µM; in series [4], 6.31 µM; in series [5] it was above 15.8 µM. Also, the fraction unbound at 5 h in series [2] and in [7] was below 0.01 in each case. In series [6], the microsomal CLint came to 164 µL/min/mg. Besides, in series [8], the concentration at 24 h came to 2.76 ng/mL. For the same compound, the bioavailability in series [9] was found to be 1.54%. The AUClast in [10] was determined as 541 ng·h/mL. The Vd in [11] came out at 1.12 L/kg.

As for `Clc1cnc(CNc2cc3sncc3cc2Cl)s1`, the Activity in the series with Mus musculus [12] was 0.12 g; in [13], “Non-Toxic”; in the series with Mus musculus [14], 0.09 g; in the series on Mus musculus [15], 7.5; in the series with Mus musculus [18], 10.2; in the series with Mus musculus [21] it was 0.15 g. For the same compound, the Activity with Mus musculus [24] was 0.39 g; in series [25], “Non-Toxic”; in the series with Mus musculus [26] it was 0.45 g; in the series on Mus musculus [27], 4; in the series with Mus musculus [28] it was 4.3; with Mus musculus [29] it was 0.18 g. Moreover, the EC50 in series [1] was above 15.8 µM; in series [4] it was 3.16 µM; in [5], above 15.8 µM. The fraction unbound at 5 h in series [2] and in series [7] was below 0.01 throughout. Besides, the Ct in series [16] and in series [20] was below 20 ng/mL each time. Besides, the concentration at 24 h in series [17] was determined as 164 ng/g. In addition, in series [19], the concentration at 48 h was found to be 58 ng/g. This compound also showed a concentration at 6 h in series [22] of 22.6 ng/mL. This compound registered a Cp in [23] below 20 ng/mL. For the same compound, the microsomal CLint in [6] amounted to 520 µL/min/mg.

For the origin of these results see ChEMBL document CHEMBL4823260, “From High-Throughput Screening to Target Validation: Benzo[d]isothiazoles as Potent and Selective Agonists of Human Transient Receptor Potential Cation Channel Subfamily M Member 5 Possessing In Vivo Gastrointestinal Prokinetic Activity in Rodents” (J Med Chem, 2021).
